# Bioassay records from PubChem BioAssay.
# This excerpt belongs to a sample that is enriched for hits.
# ALR H2O2 inh: human ALR oxidase inhibition via reduced H2O2; 290,000 tested, 3.8% active; inhibition, % (no concentration beside the values); purified ALR, DTT oxidation, H2O2 HRP-luminol luminescence; P55789; AID 485317;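 active = mean replicate inhibition above about 79%, with every replicate also reaching it, limit read from the data; inconclusive = only one of the two criteria met; inactive = mean below limit and not every replicate reaching it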
# Target sequence (P55789 whole entry, looked up): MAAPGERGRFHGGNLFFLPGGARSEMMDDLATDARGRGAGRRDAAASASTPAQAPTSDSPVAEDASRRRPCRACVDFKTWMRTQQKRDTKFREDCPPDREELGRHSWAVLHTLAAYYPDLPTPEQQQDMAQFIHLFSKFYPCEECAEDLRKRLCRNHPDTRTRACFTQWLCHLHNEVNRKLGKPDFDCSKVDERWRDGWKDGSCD
# T cell modulator: T cell immune modulation candidate | 2C CD8+ T cell-vesicle binding, flow cytometry; active compounds read low | response (vesicle binding), % at 7 µM | 330,000 tested, 0.068% active | AID 2052;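 active = response, share of CD8 T cells binding vesicles, and their 90th percentile fluorescence all below set limits, cut at about 80% in these data, passing the limit was not always enough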;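 note: values below 100% mean blocked vesicle binding to the CD8+ T cells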
#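 System: murine 2C transgenic CD8+ T lymphocytes; also added: QL9-loaded Drosophila micro-vesicles; times: binding 1.5 h at 37 °C; measured by: flow cytometry, PE anti-B7-1 (FL2) versus Alexa647 anti-CD8 (FL8), PFA-fixed; control set: Peptide-free naked vesicles (low) and QL9 vesicles with 0.7% DMSO vehicle (high)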
# N-glyco inh: blocks N-linked glycosylation in D54 reporter cells; D54 ERlucT glycosylation luciferase reporter, 24 h; percent of 100 nM tunicamycin response; reporter increase, % at 12.5 µM; 360,000 tested, 0.23% active; AID 588692;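 active = mean luciferase reporter signal, scaled so untreated is 0 and the glycosylation-blocking control 100, at or above a set limit in every replicate; inconclusive = mean reaches the limit but not every replicate does; inactive = mean below the limit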;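 note: luciferase carries N-glycosylation sites so blocking glycosylation raises the light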
# Hits are given with their value; . = inactive; ? = inconclusive; / = no result shown.
SMILES,ALR H2O2 inh,T cell modulator,N-glyco inh
CCOC(=O)CSc1nnc2n(C3CCCCC3)c(=O)c3c4c(sc3n12)CCCC4,.,.,.
O=C1[C@H]2[C@@H](c3ccc(F)cc3)N3C(=O)N(c4cccc(Cl)c4)C(=O)[C@@]3(Cc3ccc(Cl)cc3)[C@H]2C(=O)N1C1CCCCC1,.,.,.
CCOc1ccc(N=c2scc(-c3ccccc3)n2CCO)cc1,.,.,.
COc1ccc(CCN2CCCn3c2nc2c3c(=O)[nH]c(=O)n2C)cc1OC,.,.,.
COc1ccc(-n2cnc(=S)[nH]c2=S)cc1,/,/,.
Cc1ccc(CN2C(=O)CC(Nc3ccc(N4CCOCC4)cc3)C2=O)cc1 (stereo not drawn),99,.,.
Cc1cc(NC(=O)CCc2ccccc2)c([N+](=O)[O-])cc1C,.,.,.
COc1ccc(NC(=O)Nc2cc(C)ccc2F)cc1OC,.,.,.
S=C(NC1CCCC1)N1CCN(c2cccc(Cl)c2)CC1,.,.,.
COC(=O)c1cc(NC2c3ccccc3C(=O)N2Cc2ccco2)cc(C(=O)OC)c1 (stereo not drawn),.,.,.
Brc1ccc2nc(-c3c[nH]c4ccccc34)cn2c1,/,.,.
Cc1cc(C)nc(NN=CC2=C(N3CCOCC3)/C(=C/c3ccc(Cl)cc3)CC2)n1,/,/,.
Cc1ccc2cc3c(NS(=O)(=O)c4cccc5nonc45)nn(CC(C)C)c3nc2c1,98,.,.
O=C(CSc1ccc(-c2cccnc2)nn1)Nc1ccccc1C(F)(F)F,.,.,.
S=c1[nH]nc(CSCc2ccccc2Cl)n1-c1ccccc1,94,.,.
S=c1[nH]cnc2scc(-c3ccc(Cl)cc3)c12,.,.,.
CCOC(=O)c1ccc(NC(=O)C2CCN(S(=O)(=O)c3c(C)nn(C)c3C)CC2)cc1,98,.,.
CC(NC(=O)C1CC1)C(c1cccs1)N1CCN(c2ccccc2)CC1 (stereo not drawn),99,.,.
O=C(NCCN1CCN(c2ccccc2)CC1)c1ccccc1F,98.7,.,.
CC1CN(S(=O)(=O)c2ccccc2)C(C)N1C(=O)N1CCOCC1 (stereo not drawn),.,.,.
CC(=O)Nc1ccc(SC(C)C(=O)NC(N)=O)cc1 (stereo not drawn),99,.,.
C#CCOCCOCCOCCNc1nc(N2CCN(C(=O)[C@H](CCC(=O)O)n3cc([C@@H](N)CCCCN)nn3)CC2)nc(N2CCN(C(=O)[C@H](CCCCN)n3cc([C@@H](N)CC(N)=O)nn3)CC2)n1,.,.,.
O=C(N/N=C/c1ccc(N2CCOCC2)cc1)c1ccc(NS(=O)(=O)c2cccs2)cc1,.,.,.
CCOc1ccccc1NC(=S)N1CCN(c2cccc(OC)c2)CC1,98,.,.
Cc1cc(C)c2c(N)c3cccc(C)c3nc2n1,.,.,104
SMILES,ALR H2O2 inh,T cell modulator,N-glyco inh
COc1ccc(N=C(C)C2=C(O)c3ccccc3C2=O)cc1,.,.,.
CC(=O)Nc1ccc(NCCc2ccco2)cc1,/,/,.
CCc1cccc(OCC(=O)Nc2ccc(S(=O)(=O)Nc3onc(C)c3C)cc2)c1,95,.,.
Cc1ccc2c(c1)CCCN2S(=O)(=O)c1cccc(C(=O)Nc2ccccc2C(=O)O)c1,98,.,.
O=C(COc1ccc2c3c(c(=O)oc2c1)CCCC3)N1CCN(c2ccccc2)CC1,.,.,.
COc1ccc(Cl)cc1CN1C(=O)C(Cc2ccccc2)ON=C1C (stereo not drawn),/,/,.
Cc1ccc(C)c(C(=O)CCC(=O)Nc2ccc(F)cc2)c1,.,.,.
CC(=O)c1ccc(Nc2c([N+](=O)[O-])ccc3nonc23)cc1,.,.,.
COc1cc(/C=N/NC(=O)c2nnn(-c3nonc3N)c2C(C)C)ccc1O,98.9,.,.
C[C@H]1CN([C@@H](C)CO)C(=O)CCCn2cc(nn2)CO[C@@H]1CN(C)C(=O)c1cc(-c2ccccc2)on1,/,/,.
CC1(Cc2cccc(C(F)(F)F)c2)C(=O)Nc2c(Cl)ccc(Cl)c21 (stereo not drawn),/,/,.
Cc1cc(Cl)ccc1OCc1nc(-c2ccc(O)cc2)n[nH]1,98,.,.
O=C(CNC(=O)N1CC(=O)Nc2ccccc21)NCCc1ccc(Cl)cc1,.,.,.
CCCC(=O)Nc1nc(-c2ccc(OC)cc2)cs1,.,.,.
O=C(NN=C1CCCC1)c1cccc(Br)c1,.,.,.
CSc1nc2ccccc2nc1N(C)S(=O)(=O)c1ccc(C)cc1,/,.,.
Cc1cccc(C(=O)OCC(=O)c2csc(N3CCCCC3)n2)c1[N+](=O)[O-],.,.,.
Cc1cc(C)nc(N/N=C/C2=C(N3CCOCC3)C(=C\c3ccc(Cl)cc3)/CC2)n1,98,.,.
COC(=O)c1cc(OC)c(OC)cc1NC(=O)Nc1ccccc1F,.,.,.
CCCCCN(C(=O)CCC(=O)OCC(=O)N1CCCC(C)C1)c1c(N)n(CCCC)c(=O)[nH]c1=O (stereo not drawn),.,.,.
COc1ccccc1C(=O)N/C(=C\c1cn(C)c2ccccc12)C(=O)NCCN1CCOCC1,/,/,.
CC1(C)CC(=O)C(Sc2nnc(-c3ccc(NS(C)(=O)=O)cc3)n2Cc2ccco2)C(=O)C1,92,.,.
CCc1noc(C)c1C(=O)Nc1cc(Cl)ccc1N1CCOCC1,.,.,.
CCc1cc(=O)[nH]c(SCC(=O)Nc2ccc3c(c2)OCCO3)n1,/,.,.
CCOC(=O)c1ccc(N=c2sc(C(=O)OC)cc(=O)n2CCCN2CCOCC2)cc1,.,.,.
SMILES,ALR H2O2 inh,T cell modulator,N-glyco inh
Cc1cc(C)nc(N/N=C/c2ccc(N3CCOCC3)cc2)n1,97,.,.
COc1cccc(/C=N/NC(=O)CC2C(=O)NN=C2C)c1O (stereo not drawn),97,.,.
COCCCNC(=O)C(=O)NCC(c1ccco1)N1CCN(c2ccc(OC)cc2)CC1 (stereo not drawn),.,.,.
COc1cccc(-c2nc(CS(=O)(=O)CC(=O)NCCc3cc(OC)ccc3OC)c(C)o2)c1,99,.,.
Cc1ccc(S(=O)(=O)Nc2ccc3c4c(cccc24)CC3)c(C)c1,/,.,.
CC1(C)NC(=O)N(CC(=O)N2CCN(c3cccc(Cl)c3)CC2)C1=O,.,.,.
C[C@@H](NC(=O)c1nc[nH]c1C(=O)N1CCN(c2ccccc2)CC1)c1ccccc1,.,.,28
CSCCCNC(=S)Nc1ccc(N2CCOCC2)cc1,95,.,.
Cc1[nH]c2ccc(F)cc2c1CCN(Cc1cccnc1)C(=S)Nc1ccccc1,.,.,.
CCCCCCCCNS(=O)(=O)CCNCc1ccc(OC)cc1,/,/,.
O=C(CNC(=O)N1CC(=O)Nc2ccccc21)NCCCc1ccccc1,/,/,27
Cc1cc(Cl)ccc1NC(=O)CCC(=O)N/N=C/c1cccnc1,.,.,.
O=C(NCCc1ccccc1)C1CCCN(S(=O)(=O)c2cnc[nH]2)C1 (stereo not drawn),87,.,.
OCCN=c1cc(-c2ccccc2)oc2ccc(Cl)cc12,.,.,50
